Results: ChEMBL document CHEMBL2417530, “Coumarin derivatives protect against ischemic brain injury in rats” (Eur J Med Chem, 2013)

Legend:
PC-12 = assay: Neuroprotective activity in rat PC12 cells assessed as attenuation of oxygen-glucose deprivation-induced cellular damage at 10 uM by MTT assay relative to control; type: functional
Summary of the method: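 PC12 cells were seeded at 5×10^3/well for 24 h. OGD insult was low-glucose medium plus 5 mM sodium dithionite for 24 h, given together with 10 µM compound. MTT (5 mg/mL) was added for 4 h and absorbance read at 570 nm. Viability was expressed as % of full-medium control; n = 3.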

[1] = Cytotoxicity against rat PC12 cells assessed as cell proliferation at 10 uM by MTT assay relative to control; type: cell-based, PC-12; conditions: read-out: Activity
Summary of the method: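 PC12 cells were grown in DMEM with 5% FBS, 5% horse serum and 2 mM glutamine at 37 °C, 5% CO2. They were seeded at 5×10^3 cells/well for 24 h, then exposed to 10 µM compound in full medium. Viability was read by MTT (5 mg/mL, 4 h) at 570 nm as % of control absorbance; n = 3.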

Structure (SMILES) | Activity (PC-12) | viability at 10 µM [1]
Cc1c(N2CCN(C)CC2)c(=O)oc2cc(O)cc(OCCCNC(=O)OC(C)(C)C)c12 | 15.8% | 153%
Cc1c(N2CCN(C(=O)/C=C/c3ccccc3)CC2)c(=O)oc2cc(O)cc(O)c12 | 45.9% | 104%
Cc1c(N2CCN(C(=O)Nc3ccccc3Oc3ccccc3)CC2)c(=O)oc2cc(O)cc(O)c12 | 49.3% | 97.9%
Cc1c(N2CCN(C)CC2)c(=O)oc2cc(O)cc(OCCc3cccs3)c12 | 39.1% | 178%
COc1ccccc1N1CCN(c2c(C)c3c(O)cc(O)cc3oc2=O)CC1 | 46.8% | 102%
Cc1cc(O)c2c(C)c(N3CCN(C)CC3)c(=O)oc2c1 | 47.3% | 99.5%
Cc1c(N2CCN(C(=O)NCc3ccccc3)CC2)c(=O)oc2cc(O)cc(O)c12 | 49.6% | 102%
Cc1c(N2CCN(C)CC2)c(=O)oc2cc(O)cc(OCCNS(C)(=O)=O)c12 | 40.3% | 103%
CCCCNC(=S)N1CCN(c2c(C)c3c(O)cc(O)cc3oc2=O)CC1 | 48.9% | 103%
Cc1c(N2CCN(C)CC2)c(=O)oc2cc(O)ccc12 | 44.8% | 99%
Cc1c(N2CCN(C(=O)Nc3ccc(C(C)C)cc3)CC2)c(=O)oc2cc(O)cc(O)c12 | 46.3% | 97.3%
Cc1c(N2CCN(C)CC2)c(=O)oc2cc(O)cc(OC3CCCC3)c12 | 33.8% | 181%
Cc1c(N2CCN(C)CC2)c(=O)oc2cc(OCCN3CCCCC3)ccc12 | 45.3% | 95.4%
C=CC(=O)N1CCN(c2c(C)c3c(O)cc(O)cc3oc2=O)CC1 | 48.3% | 98.5%
Cc1c(N2CCN(C)CC2)c(=O)oc2cc(O)cc(OC3CCN(C(=O)OC(C)(C)C)CC3)c12 | 51.5% | 137%
Cc1c(N2CCN(C)CC2)c(=O)oc2cc(O)cc(OCCNC(=O)OC(C)(C)C)c12 | 23.4% | 132%
Cc1c(N2CCN(C)CC2)c(=O)oc2cc(O)cc(OCc3ccccn3)c12 | 44.2% | 116%
Cc1c(N2CCN(C)CC2)c(=O)oc2cc(O)cc(OCc3nccs3)c12 | 54.7% | 108%
Cc1ccc(COc2cc(O)cc3oc(=O)c(N4CCN(C)CC4)c(C)c23)c(C)c1 | 27.3% | 51.6%
CCCCCCCCOc1cc(O)cc2oc(=O)c(N3CCN(C)CC3)c(C)c12 | 15.6% | 59.4%
CCCCCCCNC(=O)N1CCN(c2c(C)c3c(O)cc(O)cc3oc2=O)CC1 | 43.4% | 99.3%
Cc1c(N2CCN(C)CC2)c(=O)oc2cc(O)cc(OC3CCCCC3)c12 | 36.1% | 177%
Cc1c(N2CCN(C)CC2)c(=O)oc2cc(O)cc(OCCN3CCCC3)c12 | 48.2% | 135%
Cc1c(N2CCN(C)CC2)c(=O)oc2cc(O)cc(OC3CCN(C)CC3)c12 | 19.9% | 139%

Structure (SMILES) | Activity (PC-12) | viability at 10 µM [1]
COc1cc(OC)c2c(C)c(N3CCN(C)CC3)c(=O)oc2c1 | 49.6% | 100%
Cc1c(CC(=O)N2CCN(C)CC2)c(=O)oc2cc(O)cc(O)c12 | 46.7% | 97.7%
Cc1c(N2CCN(C)CC2)c(=O)oc2cc(O)cc(OCCN(C)C)c12 | 61.5% | 104%
Cc1c(N2CCN(C)CC2)c(=O)oc2cc(O)cc(OCCCN)c12 | 40.5% | 107%
CC(=O)Oc1cc(OC(C)=O)c2c(C)c(N3CCN(C)CC3)c(=O)oc2c1 | 46.6% | 102%
Cc1c(N2CCN(C)CC2)c(=O)oc2cc(O)cc(OC(C)C)c12 | 51.8% | 119%
Cc1c(CCC(=O)N2CCN(C)CC2)c(=O)oc2cc(O)cc(O)c12 | 46.1% | 97.5%
Cc1ccc(S(=O)(=O)NCCOc2cc(O)cc3oc(=O)c(N4CCN(C)CC4)c(C)c23)cc1 | 45.1% | 140%
Cc1c(N2CCN(C)CC2)c(=O)oc2cc(OCCN3CCCC3)ccc12 | 44.9% | 104%
Cc1c(N2CCN(C)CC2)c(=O)oc2cc(O)cc(O)c12 | 52.7% | 107%
Cc1c(N2CCN(c3ccc(F)cc3)CC2)c(=O)oc2cc(O)cc(O)c12 | 47% | 103%
COc1ccc(COc2ccc3c(C)c(N4CCN(C)CC4)c(=O)oc3c2)cc1 | 44.2% | 136%
CCC(CC)CN1CCN(c2c(C)c3c(O)cc(O)cc3oc2=O)CC1 | 49.5% | 102%
Cc1c(N2CCN(C)CC2)c(=O)oc2cc(O)cc(OCCc3ccccn3)c12 | 48.2% | 152%
Cc1c(N2CCN(c3cccc(C(F)(F)F)c3)CC2)c(=O)oc2cc(O)cc(O)c12 | 46.5% | 103%
Cc1c(N2CCN(S(=O)(=O)c3ccccc3)CC2)c(=O)oc2cc(O)cc(O)c12 | 49.7% | 97.4%
Cc1c(N2CCN(C)CC2)c(=O)oc2cc(O)cc(OCC3CC3)c12 | 37.7% | 184%
COc1cc(O)c2c(C)c(N3CCN(C)CC3)c(=O)oc2c1 | 46.1% | 99.8%
Cc1c(N2CCN(C(=O)C(F)(F)F)CC2)c(=O)oc2cc(O)cc(O)c12 | 49.3% | 97.4%
Cc1c(N2CCN(C)CC2)c(=O)oc2cc(O)cc(OC3CCOC3)c12 (configuration not stated) | 52% | 107%
Cc1c(N2CCN(Cc3cc4c(cc3Cl)OCO4)CC2)c(=O)oc2cc(O)cc(O)c12 | 44.6% | 97.2%
CCOc1cc(O)cc2oc(=O)c(N3CCN(C)CC3)c(C)c12 | 33.9% | 167%
Cc1c(N2CCN(C)CC2)c(=O)oc2cc(OCCc3cccs3)ccc12 | 43.7% | 110%
Cc1c(N2CCN(C)CC2)c(=O)oc2cc3c(cc12)OCO3 | 47.9% | 101%

Structure (SMILES) | Activity (PC-12) | viability at 10 µM [1]
Cc1cccc(N2CCN(c3c(C)c4c(O)cc(O)cc4oc3=O)CC2)c1C | 47.1% | 103%
Cc1c(N2CCN(C)CC2)c(=O)oc2cc(OCCN3CCOCC3)ccc12 | 49.3% | 101%
Cc1c(N2CCN(C(=O)Nc3ccc(OC(F)(F)F)cc3)CC2)c(=O)oc2cc(O)cc(O)c12 | 48.7% | 99.5%
CC(=O)N1CCN(c2c(C)c3c(O)cc(O)cc3oc2=O)CC1 | 48.4% | 98.1%
Cc1c(N2CCN(C)CC2)c(=O)oc2cc(N(C)C)ccc12 | 45.8% | 97.8%
CCN1CCN(c2c(C)c3c(O)cc(O)cc3oc2=O)CC1 | 46.4% | 101%
Cc1c(N2CCN(Cc3ccccc3)CC2)c(=O)oc2cc(O)cc(O)c12 | 44.4% | 100%
Cc1c(N2CCN(C)CC2)c(=O)oc2cc(O)cc(OCCN)c12 | 49.2% | 104%
CC(=O)Nc1ccc(S(=O)(=O)N2CCN(c3c(C)c4c(O)cc(O)cc4oc3=O)CC2)cc1 | 44.5% | 98.1%
Cc1c(N2CCN(C)CC2)c(=O)oc2cc(O)cc(OCCN3CCOCC3)c12 | 56.9% | 108%
Cc1c(N2CCN(C)CC2)c(=O)oc2cc(O)cc(OCCN3CCCCC3)c12 | 24.9% | 144%
CCOc1ccc2c(C)c(N3CCN(C)CC3)c(=O)oc2c1 | 45.6% | 101%
Cc1c(N2CCN(C(=S)Nc3cccc(F)c3)CC2)c(=O)oc2cc(O)cc(O)c12 | 48.8% | 101%
Cc1c(N2CCN(C(c3ccc(F)cc3)c3ccc(F)cc3)CC2)c(=O)oc2cc(O)cc(O)c12 | 47.8% | 102%
Cc1c(CCN2CCN(C)CC2)c(=O)oc2cc(O)cc(O)c12 | 45.9% | 102%
CCC1CCC(Oc2ccc3c(C)c(N4CCN(C)CC4)c(=O)oc3c2)CC1 (configuration not stated) | 49.2% | 101%
Cc1c(N2CCNCC2)c(=O)oc2cc(O)cc(O)c12 | 46.4% | 96.3%
Cc1c(N2CCN(C(=O)c3ccccc3)CC2)c(=O)oc2cc(O)cc(O)c12 | 44.6% | 100%
CCCCOc1cc(O)cc2oc(=O)c(N3CCN(C)CC3)c(C)c12 | 46.2% | 197%
Cc1c(N2CCN(C)CC2)c(=O)oc2cc(O)cc(OCCCCl)c12 | 36.3% | 197%
Cc1c(N2CCN(C(=O)Nc3ccc(F)cc3)CC2)c(=O)oc2cc(O)cc(O)c12 | 46.3% | 104%
COc1ccc2c(C)c(N3CCN(C)CC3)c(=O)oc2c1 | 43.7% | 100%
Cc1c(N2CCN(C(=O)CCl)CC2)c(=O)oc2cc(O)cc(O)c12 | 48.1% | 97.4%
